37 sequences from the array DNA melting data of Ke et al. (doi:10.1101/2024.01.08.574731) can be followed below.

A short description of data set [1]: folding enthalpy; higher = less favourable; fluorescence melt of hairpins on a sequencing array, two-state fit. The conditions noted are these: sodium 0.088 M. The essentials:
(§1)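 Cy3 signals were normalised both to pre-quench Cy3 and to control constructs. They came from library hairpins carrying annealed Cy3 and quencher oligos on a sequenced MiSeq flow cell, imaged in 50 mM Na-HEPES pH 8.0, 25 mM NaCl, in 2.5 °C steps up to 60 °C. Bootstrapped two-state fits gave melting temperature and folding enthalpy, and four replicates were combined by inverse variance. Fitted temperatures were then raised by 9.35 °C to match UV melts.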

Data set [2] is described as follows: melting temperature; fluorescence melt of hairpins on a sequencing array, two-state fit, raised by 9.35 °C to match UV melts. The conditions noted are these: sodium 0.088 M. An outline of the steps: as §1

In the case of GGGATAGAAATATCCC ((((((....)))))), the folding enthalpy in data set [1] was -30.3 kcal/mol. For the same sequence, the Tm in data set [2] stood at 51.1 °C.

Take GGGATAGGAAACTATCTC (.(((((....))))).): the folding enthalpy in data set [1] was -25.3 kcal/mol. For the same sequence, the Tm in data set [2] is 39.8 °C.

On to GGGATCCGAAAGGACCC (((.(((....)))))), for which, in data set [1], the folding enthalpy was -36.5 kcal/mol. The Tm in data set [2] worked out at 55.7 °C.

GGGATCGAAAGATACCCC ((((((....)))..))): the folding enthalpy in data set [1] was -18.1 kcal/mol. The Tm in data set [2] is 51.6 °C.

As for GGGATCGAAAGATGCCCC ((((((....)))..))), the folding enthalpy in data set [1] is -15 kcal/mol. Besides, the Tm in data set [2] came to 49.2 °C.

Turning to GGGATCGAAAGATGTCCC ((((((....)))..))), the folding enthalpy in data set [1] was -17.3 kcal/mol. In addition, in data set [2], the Tm turned out to be 35.9 °C.

With GGGATCGGAAACGACCCC (((.(((....))).))), the folding enthalpy in data set [1] was -37.5 kcal/mol. The Tm in data set [2] was 52.4 °C.

For the sequence GGGATCGGAAACGGTCTC (.((.((....)).)).), the folding enthalpy in data set [1] is -22.1 kcal/mol. For the same sequence, the Tm in data set [2] worked out at 39.6 °C.

Regarding GGGATGACGAAAGTCCCC (((..(((....)))))), in data set [1], the folding enthalpy was -18.4 kcal/mol. In data set [2], the Tm worked out at 42.9 °C.

As to GGGATGGGAAACCATCCC (((((((....))))))), the folding enthalpy in data set [1] was -41.5 kcal/mol. Moreover, in data set [2], the Tm came out at 67.4 °C.

As for GGGATGGGAAACTGTCCC ((((..(....)..)))), the folding enthalpy in data set [1] is -31.3 kcal/mol. Also, in data set [2], the Tm is 43.5 °C.

Turning to GGGATTCGAAAGAACCCC (((.(((....))).))), the folding enthalpy in data set [1] was -34 kcal/mol. Also, the Tm in data set [2] amounted to 49.9 °C.

For the sequence GGGATTGGAAACAATCCC (((((((....))))))), in data set [1], the folding enthalpy is -41.9 kcal/mol. The Tm in data set [2] is 60.5 °C.

As for GGGATTGGAAACAGTCTC (.((.((....)).)).), the folding enthalpy in data set [1] is -13 kcal/mol. Moreover, the Tm in data set [2] came out at 27.7 °C.

In the case of GGGATTGGAAACGATTCC ((.((.(....).)).)), in data set [1], the folding enthalpy is -21 kcal/mol. For the same sequence, the Tm in data set [2] turned out to be 36.9 °C.

Regarding GGGCAACGAAAGTTCCCC (((.(((....))).))), the folding enthalpy in data set [1] is -20.2 kcal/mol. Further, the Tm in data set [2] was found to be 47.2 °C.

Regarding GGGCAAGAAATTGCCC ((((((....)))))), in data set [1], the folding enthalpy was -33.9 kcal/mol. Further, the Tm in data set [2] was found to be 63.6 °C.

As to GGGCAGCCGAAAGGCCCC (((..(((....)))))), in data set [1], the folding enthalpy was -15.1 kcal/mol. In addition, in data set [2], the Tm worked out at 48.1 °C.

GGGCAGCGAAAGCTACCC (((.(((....))).))): the folding enthalpy in data set [1] was -31.2 kcal/mol. In addition, the Tm in data set [2] stood at 57.1 °C.

On to GGGCATCGAAAGATCCC (((.(((....)))))), for which the folding enthalpy in data set [1] was -30.4 kcal/mol. The Tm in data set [2] was determined as 50.4 °C.

As for GGGCATGGAAACACGCCC ((((.((....)).)))), the folding enthalpy in data set [1] was -45.3 kcal/mol. In data set [2], the Tm was found to be 51.8 °C.

GGGCATGGAAACGTGTCC ((.((.(....).)).)): the folding enthalpy in data set [1] is -29 kcal/mol. In addition, the Tm in data set [2] was determined as 45 °C.

Regarding GGGCCAGGAAACCGACCC (((.(.(....).).))), the folding enthalpy in data set [1] is -20.9 kcal/mol. Besides, in data set [2], the Tm turned out to be 34.6 °C.

On to GGGCCCGAAAGGGCACCC ((((((....)))..))), for which, in data set [1], the folding enthalpy was -9.72 kcal/mol. Further, in data set [2], the Tm came out at 65 °C.

GGGCCCGCGAAAGCGCCC (((..(((....)))))): the folding enthalpy in data set [1] is -15.6 kcal/mol. For the same sequence, in data set [2], the Tm is 55.8 °C.

As to GGGCCCGGAAACGGGCTC (.(((((....))))).), the folding enthalpy in data set [1] is -12.2 kcal/mol. Further, the Tm in data set [2] is 68 °C.

Consider GGGCCGACGAAAGTCCCC (((..(((....)))))), for which the folding enthalpy in data set [1] was -12 kcal/mol. Besides, the Tm in data set [2] was found to be 43.8 °C.

As to GGGCCGCCGAAAGGCCCC (((..(((....)))))), in data set [1], the folding enthalpy was -13.6 kcal/mol. Further, in data set [2], the Tm was 64.1 °C.

As to GGGCCTGGAAACAGACCC (((.(((....))).))), in data set [1], the folding enthalpy was -38.6 kcal/mol. Further, in data set [2], the Tm was 50.9 °C.

Consider GGGCCTGGAAACAGGTCC ((.((((....)))).)), for which, in data set [1], the folding enthalpy is -36.4 kcal/mol. Besides, in data set [2], the Tm stood at 65 °C.

As to GGGCCTGGAAACGGGCTC (.(((.(....).))).), the folding enthalpy in data set [1] was -24 kcal/mol. For the same sequence, the Tm in data set [2] stood at 50.2 °C.

On to GGGCGACGAAAGTCCCC (((.(((....)))))), for which the folding enthalpy in data set [1] is -27.5 kcal/mol. For the same sequence, the Tm in data set [2] was 55.4 °C.

Turning to GGGCGAGGAAACTCGCTC (.(((((....))))).), the folding enthalpy in data set [1] is -15.8 kcal/mol. The Tm in data set [2] worked out at 58.1 °C.

In the case of GGGCGAGGAAACTTGCCC ((((.((....)).)))), in data set [1], the folding enthalpy was -45.6 kcal/mol. Further, in data set [2], the Tm amounted to 59.1 °C.

Regarding GGGCGCCGAAAGGCACCC (((.(((....))).))), the folding enthalpy in data set [1] is -22.8 kcal/mol. In data set [2], the Tm was found to be 67.5 °C.

For GGGCGCGAAAGCGAACCC ((((((....)))..))), the folding enthalpy in data set [1] is -14 kcal/mol. In data set [2], the Tm stood at 59.3 °C.

With GGGCGCGAAAGCGCTCCC ((((((....)))..))), in data set [1], the folding enthalpy is -9.05 kcal/mol. Also, the Tm in data set [2] was found to be 53.6 °C.
